Assays:
[1] = Cytotoxicity against human SH-SY5Y cells assessed as cell viability after 72 hrs by MTT assay; assay type: cell-based
Outline: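 Human neuroblastoma SY5Y cells were exposed to a range of concentrations up to 100 μM. Viability was read by colorimetric MTT assay, and the IC50 was taken from it.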

[2] = biological target: Sigma non-opioid intracellular receptor 1 (Homo sapiens, UniProt Q99720); assay: Displacement of [3H](+)Pentazocine from sigma 1 receptor in human Jurkat cells after 120 mins by liquid scintillation counting analysis; assay type: cell-based
Chain of Sigma non-opioid intracellular receptor 1 (Q99720 whole entry): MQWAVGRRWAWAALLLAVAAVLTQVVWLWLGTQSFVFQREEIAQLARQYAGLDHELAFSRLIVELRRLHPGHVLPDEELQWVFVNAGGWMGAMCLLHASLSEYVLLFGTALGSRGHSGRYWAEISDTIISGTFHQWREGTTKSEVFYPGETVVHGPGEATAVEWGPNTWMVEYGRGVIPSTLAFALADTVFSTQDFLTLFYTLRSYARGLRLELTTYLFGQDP

[3] = Ratio of IC50 for human SY5Y cells to Ki for sigma 1 receptor in human Jurkat cells
Outline: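 Selectivity index was calculated as the SY5Y cytotoxicity IC50 divided by the S1R Ki. The IC50 came from a colorimetric MTT viability assay on human neuroblastoma SY5Y cells dosed up to 100 μM. The Ki came from [3H](+)-pentazocine competition binding on Jurkat cell membranes.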

Jurkat = assay: Selectivity ratio of Ki for sigma2 receptor in human Jurkat cells to Ki for sigma1 receptor human Jurkat cells; assay type: cell-based
Outline: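 Both affinities came from radioligand competition on Jurkat cell membranes. S1R used [3H](+)-pentazocine. S2R used [3H]-DTG with excess unlabelled (+)-pentazocine. Ki values were derived from IC50s, and the ratio was calculated as Ki(S2R)/Ki(S1R).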

| SMILES | IC50 [1] [µM] | Ki [2] [µM] | Ratio [3] | Ratio Ki (Jurkat) |
| --- | --- | --- | --- | --- |
| O=c1oc2ccccc2n1CCCN1Cc2ccccc2C1 | > 100 | > 0.1 | – | – |
| CN(CCCn1c(=O)oc2ccccc21)Cc1ccccc1 | > 100 | > 0.1 | – | – |
| CN(CCCn1c(=O)sc2ccc(Br)cc21)Cc1ccccc1 | 26.5 | 0.0031 | 8417 | 35 |
| O=C1COc2ccc(Br)cc2N1CCCN1Cc2ccccc2C1 | > 100 | > 0.1 | – | – |
| CN(CCCn1c(=O)n(C)c2ccccc21)Cc1ccccc1 | 73.8 | > 0.1 | – | – |
| CN(CCCn1c(=O)sc2ccc(Cl)cc21)Cc1ccccc1 | 9.9 | 0.0047 | 2124 | 35 |
| CN(CCCn1c(=O)oc2ccc(Cl)cc21)Cc1ccccc1 | > 100 | 0.0064 | 15500 | 16 |
| O=c1sc2cc(Br)ccc2n1CCCN1Cc2ccccc2C1 | 31.4 | 0.0057 | 5471 | – |
| Cc1nc2ccccc2n1CCCN(C)Cc1ccccc1 | 50.2 | > 0.1 | – | – |
| Cn1c(=O)n(CCCN2Cc3ccccc3C2)c2ccccc21 | > 100 | > 0.1 | – | – |
| CN(CCCn1c(=O)oc2ccc(Br)cc21)Cc1ccccc1 | 14.2 | 0.0012 | 11463 | 13 |
| O=c1oc2cc(Br)ccc2n1CCCN1Cc2ccccc2C1 | > 100 | > 0.1 | – | – |
| O=C1[C@@H]2Cc3ccccc3CN2C(=O)N1CCCN1Cc2ccccc2C1 | – | 0.0053 | – | 78 |
| CN(CCCN1C(=O)COc2ccc(Br)cc21)Cc1ccccc1 | 13.4 | > 0.1 | – | – |
| CN(CCCN1C(=O)CSc2ccc(Br)cc21)Cc1ccccc1 | 18.7 | 0.0022 | 8631 | 22 |
| CN(CCCn1c(=O)oc2cc(Br)ccc21)Cc1ccccc1 | 58.8 | 0.0009 | 63291 | 37 |
| CN(CCCn1c(=O)sc2ccccc21)Cc1ccccc1 | 10 | 0.0103 | 973 | – |
| CN(CCCn1c(=O)sc2cc(Br)ccc21)Cc1ccccc1 | 13.2 | 0.0006 | 23250 | 48 |
| O=c1sc2ccccc2n1CCCN1Cc2ccccc2C1 | > 100 | 0.0303 | >3000 | – |
| CN(CCCN1C(=O)[C@@H]2Cc3ccccc3CN2C1=O)Cc1ccccc1 | > 100 | – | – | – |

From ChEMBL document CHEMBL3407377, “Synthesis and pharmacological evaluation of benzannulated derivatives as potent and selective sigma-1 protein ligands” (Eur J Med Chem, 2015)
